Columns and labels:
[1] = Cytotoxicity in pig PEK cells assessed as reduction in cell viability measured after 5 days by resazurin dye based assay; design: species or system Sus scrofa, Kidney; conditions: 120 h, time 5 day
Summary of the method: (§1)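 Cells (about 10⁵/well, 5% FBS) were added to two-fold compound dilutions (eight concentrations from 100 μM; DMSO control) and held 5 days at 36.5 °C in CO2. Medium was then replaced with resazurin (25 μg/mL) for 4 h and stopped with SDS. Fluorescence was read at Ex 525 / Em 580–640 nm, with background wells without resazurin subtracted. Done in two replicates; CC50 calculated.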

Influenza A virus = experiment: Antiviral activity against Influenza A virus (H1N1) infected in MDCK cells assessed as reduction in cytopathic effect preincubated with cells for 1 hrs followed by viral addition and measured after 24 hrs by Reed-Muench method; assay type: functional, organism-based
Summary of the method: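 MDCK monolayers were pre-incubated 1 h at 37 °C with 3-fold compound dilutions (from 2 mg/mL DMSO stock), then infected at MOI 1 for 24 h. Supernatant yield was titrated by 10-fold dilutions on fresh MDCK for 72 h. Titre was read by hemagglutination with 1% chicken erythrocytes and calculated by Reed-Muench as TID50 per 100 μL.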

Powassan virus = experiment: Antiviral activity against Powassan virus infected in pig PEK cells assessed as reduction in virus plaque formation preincubated with virus for 1 hr followed by cell infection and measured after 1 hr by crystal violet staining based assay; assay type: functional, organism-based
[2] = Selectivity index, ratio of CC50 for African green monkey Vero cells to EC50 for Antiviral activity against Chikungunya virus infected in African green monkey Vero cells; assay type: toxicity; conditions: read-out: Ratio CC50/EC50
[3] = Selectivity index, ratio of CC50 for pig PEK cells to EC50 for Antiviral activity against Powassan virus infected in pig PEK cells; assay type: toxicity, cell-based; conditions: read-out: Ratio CC50/EC50
SARS-CoV-2 = experiment: Antiviral activity against SARS COV-2 infected in monkey vero cells assessed as reduction in virus-induced cytopathic effect preincubated with virus for 1 hr followed by cell infection and measured after 5 days by microscopic analysis; assay type: functional, organism-based; conditions: Severe acute respiratory syndrome coronavirus 2, Vero
Human alphaherpesvirus 3 [4] = experiment: Antiviral activity against thymidine kinase deficient Varicella zoster virus; assay type: functional, organism-based
Summary of the method: (§2)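 Confluent HEL cultures received 100 CCID50 or 20 PFU of virus, with 2 h adsorption before inoculum removal. Cells were then incubated with compound from 100 μM downward. Cytopathicity or plaques were scored once untreated infected controls reached completion.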

Human alphaherpesvirus 3 [5] = experiment: Antiviral activity against thymidine kinase positive Varicella zoster virus; assay type: functional, organism-based; summary of the method: as §2
[6] = Selectivity index, ratio of CC50 for human HEL cells to EC50 for antiviral activity against thymidine kinase deficient Varicella zoster virus; assay type: toxicity; conditions: read-out: Ratio CC50/EC50
Human betaherpesvirus 5 [7] = experiment: Antiviral activity against Human cytomegalovirus Davis; assay type: functional, organism-based; conditions: Human betaherpesvirus 5, Davis; summary of the method: as §2
HEp-2 = experiment: Cytotoxicity in human Hep2 cells assessed as reduction in cell viability measured after 3 days by beckman coulter counting method; assay type: functional; conditions: HEp-2, 72 h, time 3 day
Summary of the method: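 Hep2 cells seeded at 5 × 10³ cells/well and allowed to grow 24 h, then exposed to compound dilutions starting at 100 μM for 3 days at 37 °C. Cell number measured by Coulter counter.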

Vero = experiment: Cytotoxicity in African green monkey Vero cells assessed as reduction in cell viability measured after 5 days by resazurin dye based assay; conditions: chlorocebus sabaeus, vero, 120 h; time 5 day; summary of the method: as §1
[8] = tested on: Tick-borne encephalitis virus; experiment: Antiviral activity against Tick-borne encephalitis virus infected in pig PEK cells assessed as reduction in virus plaque formation preincubated with virus for 1 hr followed by cell infection and measured after 1 hr by crystal violet staining based assay; assay type: functional, organism-based
[9] = tested on: Respiratory syncytial virus; experiment: Antiviral activity against Respiratory syncytial virus assessed as reduction in virus-induced cytopathic effect by MTS assay; assay type: functional, organism-based; conditions: human respiratory syncytial virus
HEL = experiment: Cytotoxicity against human HEL cells assessed as reduction in cell viability measured after 3 days by beckman coulter counting method; assay type: cell-based; conditions: 72 h, time 3 day
Summary of the method: (§3)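 Cells were seeded at 5 × 10³/well, grown 24 h, then exposed to compound from 100 μM downward for 3 days at 37 °C. Cell number was counted with a Coulter counter.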

Human betaherpesvirus 5 [10] = experiment: Antiviral activity against Human cytomegalovirus AD169; assay type: functional, organism-based; conditions: Human betaherpesvirus 5, AD169; summary of the method: as §2
[11] = Selectivity index, ratio of CC50 for human HEL cells to EC50 for antiviral activity against thymidine kinase positive Varicella zoster virus; assay type: toxicity; conditions: read-out: Ratio CC50/EC50
Chikungunya virus = experiment: Antiviral activity against Chikungunya virus infected in African green monkey Vero cells assessed as reduction in virus plaque formation preincubated with virus for 1 hr followed by cell infection and measured after 1 hr by crystal violet staining based assay; assay type: functional, organism-based
MDCK = experiment: Cytotoxicity in dog MDCK cells assessed as reduction in cell viability measured after 3 days by beckman coulter counting method; assay type: cell-based, Canis lupus familiaris; conditions: mdck, 72 h, time 3 day; summary of the method: as §3
[12] = Selectivity index, ratio of CC50 for pig PEK cells to EC50 for Antiviral activity against Tick-borne virus encephalitis infected in pig PEK cells; assay type: toxicity, cell-based; conditions: read-out: Ratio CC50/EC50
[13] = tested on: Omsk hemorrhagic fever virus; experiment: Antiviral activity against Omsk hemorrhagic fever virus infected in pig PEK cells assessed as reduction in virus plaque formation preincubated with virus for 1 hr followed by cell infection and measured after 1 hr by crystal violet staining based assay; assay type: functional, organism-based

CCCCCCCCCOc1ccc2c(c1)Nc1nc(=O)n([C@H]3C[C@H](O)[C@@H](CO)O3)cc1O2
CC50 [1]: > 100 µM
EC50 (Influenza A virus): > 40 µM
EC50 (Powassan virus): 7.7 µM
selectivity ratio [2]: > 13
selectivity ratio [3]: > 13
EC50 (SARS-CoV-2): > 100 µM
EC50 (Human alphaherpesvirus 3 [4]): 14.2 µM
EC50 (Human alphaherpesvirus 3 [5]): 0.2 µM
selectivity ratio [6]: > 8
EC50 (Human betaherpesvirus 5 [7]): > 100 µM
CC50 (HEp-2): > 100 µM
CC50 (Vero): > 100 µM
EC50 [8]: 5.3 µM
EC50 [9]: > 100 µM
CC50 (HEL): > 100 µM
EC50 (Human betaherpesvirus 5 [10]): > 100 µM
selectivity ratio [11]: > 500
EC50 (Chikungunya virus): 7.4 µM
CC50 (MDCK): > 100 µM
selectivity ratio [12]: > 18

CCCCCCCCCCOc1ccc2c(c1)N(C)c1nc(=O)n([C@H]3C[C@H](O)[C@@H](CO)O3)cc1O2
CC50 [1]: 79 µM
EC50 (Influenza A virus): 23 µM
EC50 (Powassan virus): 0.45 µM
selectivity ratio [2]: 83
EC50 (SARS-CoV-2): > 100 µM
EC50 (Human alphaherpesvirus 3 [4]): 15.1 µM
EC50 (Human alphaherpesvirus 3 [5]): 10.7 µM
selectivity ratio [6]: > 6
EC50 (Human betaherpesvirus 5 [7]): 20 µM
CC50 (HEp-2): > 100 µM
CC50 (Vero): 59 µM
EC50 [8]: 5.4 µM
EC50 [9]: > 100 µM
CC50 (HEL): > 100 µM
EC50 (Human betaherpesvirus 5 [10]): > 20 µM
selectivity ratio [11]: > 11
EC50 (Chikungunya virus): 0.71 µM
CC50 (MDCK): > 40 µM

COc1ccc(C(OC[C@H]2O[C@@H](n3cc4c(nc3=O)Nc3ccccc3O4)[C@H](O)[C@@H]2O)(c2ccccc2)c2ccc(OC)cc2)cc1
EC50 (SARS-CoV-2): 11.5 µM
CC50 (Vero): 15.9 µM

NCCOc1cccc2c1Nc1nc(=O)n([C@@H]3O[C@H](CO)[C@@H](O)[C@H]3O)cc1O2
EC50 (SARS-CoV-2): 2.52 µM
CC50 (Vero): 2.92 µM

CCCCCCCCCOc1ccc2c(c1)N(C)c1nc(=O)n([C@H]3C[C@H](O)[C@@H](CO)O3)cc1O2
CC50 [1]: > 100 µM
EC50 (Influenza A virus): 35 µM
EC50 (Powassan virus): 2.4 µM
selectivity ratio [2]: > 15
selectivity ratio [3]: > 42
EC50 (SARS-CoV-2): > 100 µM
EC50 (Human alphaherpesvirus 3 [4]): > 20 µM
EC50 (Human alphaherpesvirus 3 [5]): > 20 µM
EC50 (Human betaherpesvirus 5 [7]): > 100 µM
CC50 (HEp-2): > 100 µM
CC50 (Vero): > 100 µM
EC50 [8]: 2.53 µM
EC50 [9]: > 100 µM
CC50 (HEL): > 100 µM
EC50 (Human betaherpesvirus 5 [10]): > 100 µM
EC50 (Chikungunya virus): 6.3 µM
CC50 (MDCK): > 100 µM
selectivity ratio [12]: > 40

COc1ccc(C(OC[C@H]2O[C@@H](n3cc4c(nc3=O)Nc3ccccc3O4)[C@H](OC)[C@@H]2O)(c2ccccc2)c2ccc(OC)cc2)cc1
EC50 (SARS-CoV-2): 12.4 µM
CC50 (Vero): 26.5 µM

NC(=O)c1ncn([C@@H]2O[C@H](CO)[C@@H](O)[C@H]2O)n1 [RIBAVIRIN]
CC50 (HEp-2): 250 µM
EC50 [9]: 2 µM

NOCN1c2ccccc2Oc2cn([C@H]3C[C@H](O)[C@@H](CO)O3)c(=O)nc21
EC50 (SARS-CoV-2): > 100 µM
CC50 (Vero): > 100 µM

CCCCCCCCOc1ccc2c(c1)N(C)c1nc(=O)n([C@H]3C[C@H](O)[C@@H](CO)O3)cc1O2
CC50 [1]: > 100 µM
EC50 (Influenza A virus): 104 µM
EC50 (Powassan virus): 13.3 µM
selectivity ratio [2]: > 4
selectivity ratio [3]: > 7
EC50 (SARS-CoV-2): > 100 µM
EC50 (Human alphaherpesvirus 3 [4]): > 100 µM
EC50 (Human alphaherpesvirus 3 [5]): 8.7 µM
EC50 (Human betaherpesvirus 5 [7]): > 100 µM
CC50 (HEp-2): > 100 µM
CC50 (Vero): > 100 µM
EC50 [8]: 22 µM
EC50 [9]: > 100 µM
CC50 (HEL): > 100 µM
EC50 (Human betaherpesvirus 5 [10]): > 100 µM
selectivity ratio [11]: 74
EC50 (Chikungunya virus): 23.8 µM
CC50 (MDCK): > 100 µM
selectivity ratio [12]: > 4

COc1ccc(C(OC[C@H]2O[C@@H](n3cc4c(nc3=O)Nc3c(OCCN)cccc3O4)[C@H](O)[C@@H]2O)(c2ccccc2)c2ccc(OC)cc2)cc1
EC50 (SARS-CoV-2): > 100 µM
CC50 (Vero): > 100 µM

CCCCCCCCCOc1ccc2c(c1)Nc1nc(=O)n(COCCO)cc1O2
EC50 (Influenza A virus): > 100 µM
EC50 (SARS-CoV-2): > 100 µM
EC50 (Human alphaherpesvirus 3 [4]): > 100 µM
EC50 (Human alphaherpesvirus 3 [5]): > 100 µM
EC50 (Human betaherpesvirus 5 [7]): > 100 µM
CC50 (HEL): > 100 µM
EC50 (Human betaherpesvirus 5 [10]): > 100 µM
CC50 (MDCK): > 100 µM

Nc1ccn(C[C@@H](CO)OCP(=O)(O)O)c(=O)n1 [CIDOFOVIR]
EC50 (Human betaherpesvirus 5 [7]): 0.61 µM
CC50 (HEL): > 300 µM

Nc1onc(C(=O)OCC23CC4CC(CC(C4)C2)C3)c1CCc1ccccc1
CC50 [1]: > 100 µM
EC50 (Powassan virus): 15 µM
EC50 [8]: 4 µM
EC50 [13]: 15 µM

O=c1nc(NO)ccn1[C@@H]1O[C@H](CO)[C@@H](O)[C@H]1O [N-HYDROXYCYTIDINE]
EC50 (SARS-CoV-2): 7.4 µM
CC50 (Vero): > 100 µM

COc1ccc(C(OC[C@H]2O[C@@H](n3cc4c(nc3=O)Nc3c(OCCN)cccc3O4)C[C@@H]2O)(c2ccccc2)c2ccc(OC)cc2)cc1
EC50 (SARS-CoV-2): > 100 µM
CC50 (Vero): > 100 µM

CCC(CC)O[C@@H]1C=C(C(=O)O)C[C@H](N)[C@H]1NC(C)=O [OSELTAMIVIR CARBOXYLATE]
EC50 (Influenza A virus): 2.9 µM
CC50 (MDCK): > 100 µM

CN1c2ccccc2Oc2cn([C@H]3C[C@H](O)[C@@H](CO)O3)c(=O)nc21
CC50 [1]: > 100 µM
EC50 (Powassan virus): > 50 µM
EC50 (SARS-CoV-2): > 100 µM
EC50 (Human alphaherpesvirus 3 [4]): > 100 µM
EC50 (Human alphaherpesvirus 3 [5]): > 100 µM
EC50 (Human betaherpesvirus 5 [7]): > 100 µM
CC50 (HEp-2): > 100 µM
CC50 (Vero): > 100 µM
EC50 [8]: 40 µM
EC50 [9]: > 100 µM
CC50 (HEL): > 100 µM
EC50 (Human betaherpesvirus 5 [10]): > 100 µM
EC50 (Chikungunya virus): > 50 µM
CC50 (MDCK): > 100 µM

O=c1nc2c(cn1[C@@H]1O[C@H](CO)[C@@H](O)[C@H]1O)Oc1ccccc1N2
EC50 (SARS-CoV-2): > 100 µM
CC50 (Vero): > 100 µM

Nc1nc(O)c2ncn(COC(CO)CO)c2n1 [GANCICLOVIR]
EC50 (Human betaherpesvirus 5 [7]): 1.79 µM
CC50 (HEL): > 300 µM
EC50 (Human betaherpesvirus 5 [10]): 19 µM

NCCOc1cccc2c1Nc1nc(=O)n([C@H]3C[C@H](O)[C@@H](CO)O3)cc1O2
EC50 (SARS-CoV-2): 1.12 µM
CC50 (Vero): 1.81 µM

CO[C@@H]1[C@H](O)[C@@H](CO)O[C@H]1n1cc2c(nc1=O)Nc1ccccc1O2
EC50 (SARS-CoV-2): > 100 µM
CC50 (Vero): > 100 µM

— ChEMBL document CHEMBL4842312, “Phenoxazine nucleoside derivatives with a multiple activity against RNA and DNA viruses” (Eur J Med Chem, 2021)
